From ChEMBL document CHEMBL1687728, “Daptomycin versus Friulimicin B: in-depth profiling of Bacillus subtilis cell envelope stress responses” (2009)
The source made the active and inactive calls. The rule behind the calls is not given here.

Key:
Bacillus subtilis [1] = experiment: Induction of ycgRQ gene expression in Bacillus subtilis at 1 ug/ml by microarray analysis relative to untreated control; format: functional
How it was run: (§1)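 B. subtilis cells harvested 10 min after antibiotic addition. Pellets were snap-frozen in liquid nitrogen, then RNA was prepared for microarray hybridization. Fold induction is taken against untreated control cells.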

Bacillus subtilis [2] = experiment: Induction of ylaC gene expression in Bacillus subtilis by real-time RT-PCR; format: functional
How it was run: (§2)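 Transcript levels measured by one-step real-time RT-PCR with SYBR green detection. Fold change is given as mean ± standard deviation of two independent experiments.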

Bacillus subtilis [3] = experiment: Induction of yjbC-spx gene expression in Bacillus subtilis at 1 ug/ml by microarray analysis relative to untreated control; format: functional; how it was run: as §1
Bacillus subtilis [4] = experiment: Induction of radC gene expression in Bacillus subtilis at 1 ug/ml by microarray analysis relative to untreated control; format: functional; how it was run: as §1
Bacillus subtilis [5] = experiment: Induction of yrhH gene expression in Bacillus subtilis at 1 ug/ml by microarray analysis relative to untreated control; format: functional; how it was run: as §1
Bacillus subtilis [6] = experiment: Induction of ydaH gene expression in Bacillus subtilis at 1 ug/ml by microarray analysis relative to untreated control; format: functional; how it was run: as §1
Bacillus subtilis [7] = experiment: Induction of sigX gene expression in Bacillus subtilis by real-time RT-PCR; format: functional; how it was run: as §2
Bacillus subtilis [8] = experiment: Induction of yoxD gene expression in Bacillus subtilis at 1 ug/ml by microarray analysis relative to untreated control; format: functional; how it was run: as §1
Bacillus subtilis [9] = experiment: Induction of sigM-yhdLK gene expression in Bacillus subtilis at 1 ug/ml by microarray analysis relative to untreated control; format: functional; how it was run: as §1
Bacillus subtilis [10] = experiment: Induction of sigV-yrhM gene expression in Bacillus subtilis at 1 ug/ml by microarray analysis relative to untreated control; format: functional; how it was run: as §1
Bacillus subtilis [11] = experiment: Induction of sigY gene expression in Bacillus subtilis by real-time RT-PCR; format: functional; how it was run: as §2
Bacillus subtilis [12] = experiment: Induction of yjbQ gene expression in Bacillus subtilis at 1 ug/ml by microarray analysis relative to untreated control; format: functional; how it was run: as §1
Bacillus subtilis [13] = experiment: Induction of liaH gene expression in Bacillus subtilis by real-time RT-PCR; format: functional; how it was run: as §2
Bacillus subtilis [14] = experiment: Induction of yebC gene expression in Bacillus subtilis at 1 ug/ml by microarray analysis relative to untreated control; format: functional; how it was run: as §1
Bacillus subtilis [15] = experiment: Induction of sigM gene expression in Bacillus subtilis by real-time RT-PCR; format: functional; how it was run: as §2
Bacillus subtilis [16] = experiment: Induction of mreBH gene expression in Bacillus subtilis at 1 ug/ml by microarray analysis relative to untreated control; format: functional; how it was run: as §1
Bacillus subtilis [17] = experiment: Induction of ybeF gene expression in Bacillus subtilis at 1 ug/ml by microarray analysis relative to untreated control; format: functional; how it was run: as §1
Bacillus subtilis [18] = experiment: Induction of bcrC gene expression in Bacillus subtilis at 1 ug/ml by microarray analysis relative to untreated control; format: functional; how it was run: as §1
Bacillus subtilis [19] = experiment: Induction of pbpI gene expression in Bacillus subtilis at 1 ug/ml by microarray analysis relative to untreated control; format: functional; how it was run: as §1
Bacillus subtilis [20] = experiment: Induction of ypbG gene expression in Bacillus subtilis at 1 ug/ml by microarray analysis relative to untreated control; format: functional; how it was run: as §1
Bacillus subtilis [21] = experiment: Induction of ypuA gene expression in Bacillus subtilis at 1 ug/ml by microarray analysis relative to untreated control; format: functional; how it was run: as §1
Bacillus subtilis [22] = experiment: Induction of liaIH gene expression in Bacillus subtilis at 1 ug/ml by microarray analysis relative to untreated control; format: functional; how it was run: as §1
Bacillus subtilis [23] = experiment: Induction of yfnI gene expression in Bacillus subtilis at 1 ug/ml by microarray analysis relative to untreated control; format: functional; how it was run: as §1
Bacillus subtilis [24] = experiment: Induction of yrhIJ gene expression in Bacillus subtilis at 1 ug/ml by microarray analysis relative to untreated control; format: functional; how it was run: as §1
Bacillus subtilis [25] = experiment: Induction of gerAAABAC gene expression in Bacillus subtilis at 1 ug/ml by microarray analysis relative to untreated control; format: functional; how it was run: as §1
Bacillus subtilis [26] = experiment: Induction of ypuD gene expression in Bacillus subtilis at 1 ug/ml by microarray analysis relative to untreated control; format: functional; how it was run: as §1
Bacillus subtilis [27] = experiment: Induction of ywnJ gene expression in Bacillus subtilis at 1 ug/ml by microarray analysis relative to untreated control; format: functional; how it was run: as §1
Bacillus subtilis [28] = experiment: Induction of yqiG gene expression in Bacillus subtilis at 1 ug/ml by microarray analysis relative to untreated control; format: functional; how it was run: as §1
Bacillus subtilis [29] = experiment: Induction of sms-yacKL gene expression in Bacillus subtilis at 1 ug/ml by microarray analysis relative to untreated control; format: functional; how it was run: as §1
Bacillus subtilis [30] = experiment: Induction of ywtF gene expression in Bacillus subtilis at 1 ug/ml by microarray analysis relative to untreated control; format: functional; how it was run: as §1
Bacillus subtilis [31] = experiment: Induction of ywaC gene expression in Bacillus subtilis at 1 ug/ml by microarray analysis relative to untreated control; format: functional; how it was run: as §1
Bacillus subtilis [32] = experiment: Induction of sigZ gene expression in Bacillus subtilis by real-time RT-PCR; format: functional; how it was run: as §2
Bacillus subtilis [33] = experiment: Induction of ylxW gene expression in Bacillus subtilis at 1 ug/ml by microarray analysis relative to untreated control; format: functional; how it was run: as §1
Bacillus subtilis [34] = experiment: Induction of sigV gene expression in Bacillus subtilis by real-time RT-PCR; format: functional; how it was run: as §2
Bacillus subtilis [35] = experiment: Induction of rodA gene expression in Bacillus subtilis at 1 ug/ml by microarray analysis relative to untreated control; format: functional; how it was run: as §1
Bacillus subtilis [36] = experiment: Induction of yppC gene expression in Bacillus subtilis at 1 ug/ml by microarray analysis relative to untreated control; format: functional; how it was run: as §1
Bacillus subtilis [37] = experiment: Induction of yqjL gene expression in Bacillus subtilis at 1 ug/ml by microarray analysis relative to untreated control; format: functional; how it was run: as §1
Bacillus subtilis [38] = experiment: Induction of sigW gene expression in Bacillus subtilis by real-time RT-PCR; format: functional; how it was run: as §2
Bacillus subtilis [39] = experiment: Induction of promoter liaI in Bacillus subtilis at 0.5 to 2 ug/ml; format: functional, organism-based
How it was run: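 PliaI promoter activity read by β-galactosidase assay in strain BFS2470 (W168 liaI::pMUTIN). Antibiotic concentrations spanned 4 orders of magnitude.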

## CC(C)CCCCCCC/C=C\CC(=O)N[C@@H](CC(N)=O)C(=O)N[C@@H]1C(=O)N2CCCC[C@@H]2C(=O)N[C@@H]([C@H](C)C(=O)O)C(=O)N[C@@H](CC(=O)O)C(=O)NCC(=O)N[C@@H](CC(=O)O)C(=O)NCC(=O)N[C@H]([C@H](C)N)C(=O)N[C@@H](C(C)C)C(=O)N2CCC[C@H]2C(=O)N[C@@H]1C [FRIULIMICIN B]
Bacillus subtilis [1]
  fold change (FC): 5.9
Bacillus subtilis [2]
  fold change (FC): 2.9
Bacillus subtilis [3]
  fold change (FC): 7.2
Bacillus subtilis [4]
  fold change (FC): 6.9
Bacillus subtilis [5]
  fold change (FC): 8.5
Bacillus subtilis [6]
  fold change (FC): 9.1
Bacillus subtilis [7]
  fold change (FC): 0.8
Bacillus subtilis [8]
  fold change (FC): 3.7
Bacillus subtilis [9]
  fold change (FC): 7.4
Bacillus subtilis [10]
  fold change (FC): 5.1
Bacillus subtilis [11]
  fold change (FC): 1.8
Bacillus subtilis [12]
  fold change (FC): 3.4
Bacillus subtilis [13]
  fold change (FC): 0.9
Bacillus subtilis [14]
  fold change (FC): 4.1
Bacillus subtilis [15]
  fold change (FC): 8.7
Bacillus subtilis [16]
  fold change (FC): 3.1
Bacillus subtilis [17]
  Activity: inactive
Bacillus subtilis [18]
  fold change (FC): 8.2
Bacillus subtilis [19]
  fold change (FC): 3.8
Bacillus subtilis [20]
  fold change (FC): 6.4
Bacillus subtilis [21]
  fold change (FC): 6.5
Bacillus subtilis [22]
  Activity: inactive
Bacillus subtilis [23]
  fold change (FC): 4.7
Bacillus subtilis [24]
  fold change (FC): 5.7
Bacillus subtilis [25]
  Activity: inactive
Bacillus subtilis [26]
  fold change (FC): 6.2
Bacillus subtilis [27]
  fold change (FC): 4.1
Bacillus subtilis [28]
  fold change (FC): 3.4
Bacillus subtilis [29]
  fold change (FC): 7.1
Bacillus subtilis [30]
  fold change (FC): 3.9
Bacillus subtilis [31]
  fold change (FC): 8.7
Bacillus subtilis [32]
  fold change (FC): 1.2
Bacillus subtilis [33]
  fold change (FC): 3.5
Bacillus subtilis [34]
  fold change (FC): 7.4
Bacillus subtilis [35]
  fold change (FC): 3.8
Bacillus subtilis [36]
  fold change (FC): 4.1
Bacillus subtilis [37]
  fold change (FC): 8.9
Bacillus subtilis [38]
  fold change (FC): 0.9

## CCCCCCCCCC(=O)N[C@@H](Cc1c[nH]c2ccccc12)C(=O)N[C@H](CC(N)=O)C(=O)N[C@@H](CC(=O)O)C(=O)N[C@@H]1C(=O)NCC(=O)N[C@@H](CCCN)C(=O)N[C@@H](CC(=O)O)C(=O)N[C@H](C)C(=O)N[C@@H](CC(=O)O)C(=O)NCC(=O)N[C@H](CO)C(=O)N[C@@H]([C@H](C)CC(=O)O)C(=O)N[C@@H](CC(=O)c2ccccc2N)C(=O)O[C@@H]1C
Bacillus subtilis [1]
  Activity: inactive
Bacillus subtilis [2]
  fold change (FC): 1
Bacillus subtilis [3]
  Activity: inactive
Bacillus subtilis [4]
  Activity: inactive
Bacillus subtilis [5]
  fold change (FC): 3.1
Bacillus subtilis [6]
  fold change (FC): 3.3
Bacillus subtilis [7]
  fold change (FC): 0.8
Bacillus subtilis [8]
  Activity: inactive
Bacillus subtilis [9]
  Activity: inactive
Bacillus subtilis [10]
  Activity: inactive
Bacillus subtilis [11]
  fold change (FC): 0.9
Bacillus subtilis [12]
  Activity: inactive
Bacillus subtilis [13]
  fold change (FC): 1170
Bacillus subtilis [14]
  Activity: inactive
Bacillus subtilis [15]
  fold change (FC): 2.4
Bacillus subtilis [16]
  fold change (FC): 3.9
Bacillus subtilis [17]
  fold change (FC): 4.6
Bacillus subtilis [18]
  fold change (FC): 3.3
Bacillus subtilis [39]
  Activity: Active
Bacillus subtilis [19]
  Activity: inactive
Bacillus subtilis [20]
  Activity: inactive
Bacillus subtilis [21]
  Activity: inactive
Bacillus subtilis [22]
  fold change (FC): 429
Bacillus subtilis [23]
  Activity: inactive
Bacillus subtilis [24]
  Activity: inactive
Bacillus subtilis [25]
  fold change (FC): 15
Bacillus subtilis [26]
  Activity: inactive
Bacillus subtilis [27]
  Activity: inactive
Bacillus subtilis [28]
  Activity: inactive
Bacillus subtilis [29]
  Activity: inactive
Bacillus subtilis [30]
  Activity: inactive
Bacillus subtilis [31]
  fold change (FC): 4.5
Bacillus subtilis [32]
  fold change (FC): 1
Bacillus subtilis [33]
  Activity: inactive
Bacillus subtilis [34]
  fold change (FC): 2.4
Bacillus subtilis [35]
  Activity: inactive
Bacillus subtilis [36]
  Activity: inactive
Bacillus subtilis [37]
  fold change (FC): 3.3
Bacillus subtilis [38]
  fold change (FC): 1.4
